This sample holds only a part of the variants without activity.
B1: tRNA (parent)
chain: GUUCCGUUGGCGUAAUGGUAACGCGUCUCCCUCCUAAGGAGAAGACUGCGGGUUCGAGUCCCGUACGGAACG

Variants of: B1
Assay: yeast fitness relative to wild type (ratio to wild type); higher = fitter; tRNA-Arg(CCU), competitive growth, 37 C, YPD
Procedure, shortened: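 The tRNA-Arg(CCU) gene variants were made by chemical synthesis with a 3% per-site mutation rate at 69 sites and inserted at the native genomic locus of Saccharomyces cerevisiae. After pooling, the strains were competed in YPD at 37°C for 24 hours in six parallel replicates. Gene amplicons from the start population and each end population were read by 100-nucleotide paired-end sequencing, and Darwinian fitness relative to wild type was taken from genotype frequency changes. Genotypes needed ≥ 100 starting reads, and estimates < 0.5 were set to 0.5.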

Question: With GUUCCGUUGGCGUACUGGUAACGCGUCUCCCUCGUAAGGAGAAGAAUGCGGGUUCGAGUCUCGUAGGGAACG [A15C C34G C46A C61U C66G] as the variant, how does the yeast fitness read?
Answer: The yeast fitness was at most 0.5.

Question: Which yeast fitness does the source give for GUUCCGUUGGCGUACUGGUAACGCGUCUCCCUCUUAAGGAGAAGACUGCGGGUUCGCGUCCCGUACGGAACG [A15C C34U A57C] here?
Answer: The yeast fitness was 0.603.

Question: For GUUCCGUUGGCGUACUGGUAACGCGUCUCCCUCCUAAGGAGAAGAUUGCGGGUUCGAGUCUCGUACAGAACG [A15C C46U C61U G67A], which yeast fitness is on record?
Answer: The yeast fitness was at most 0.5.

Question: With GUUCCGUUGGCGUACUGGUAACGCGUCUCCCUCCUAAGGAGAAGACUGCGGGUUCGAGUGCCGUACGGAACG [A15C C60G] as the variant, how does the yeast fitness read?
Answer: Its yeast fitness is 0.612.

Question: Which yeast fitness does the source give for GUUCCGUUGGCGUACUGGUAACGCGUCUCCCUCGUAAGGAGAAGACUGGGGGUCCGAGUCCCGUAGGCAACG [A15C C34G C49G U54C C66G G68C] here?
Answer: Its yeast fitness is at most 0.5.

Question: Which yeast fitness does the source give for GUUCCGUUGGCGUACUGGUAACGCGUCUCCCUCCUAAGGAGAAGAAUGCGGGUUCCAGUCCCGUACGGAGCG [A15C C46A G56C A70G] here?
Answer: The yeast fitness was at most 0.5.

Question: With GUUCCGUUGGCGUACUGGUAACGCGUCUCCCUCCUAAGGAGAAGACUGCGGGUUCGAGUCACGUACGGAACG [A15C C61A] as the variant, how does the yeast fitness read?
Answer: Its yeast fitness is 0.761.

Question: For GUUCCGUUGGCGUACUGGUAACGCGUCUCCCUCCUAAGGAGAAGACUGCGGGUUCGAGUCUCGUACGGAACG [A15C C61U], which yeast fitness is on record?
Answer: The yeast fitness was 0.713.

Question: Which yeast fitness does the source give for GUUCCGUUGGCGUACUGGUAACGCGUCUCCCUCCUAAGGAGAAGAGUGCGGGUUCGAGUCCCGUGUGGAACG [A15C C46G A65G C66U] here?
Answer: The yeast fitness was at most 0.5.

Question: For GUUCCGUUGGCGUACUGGUAACGCGUCUCCCUCCUAAGGAGAAGACUGCGGGUUGGCGUCCCGUACGGAACG [A15C C55G A57C], which yeast fitness is on record?
Answer: Its yeast fitness is at most 0.5.

Question: Which yeast fitness does the source give for GUUCCGUUGGCGUACUGGUAACGCGUCUCCCUCGUAAGGAGAAGACUGGGGGUUCGAGUCCCGUAGGCAACG [A15C C34G C49G C66G G68C] here?
Answer: The yeast fitness was 0.612.

Question: For GUUCCGUUGGCGUACUGGUAACGCGUCUCCCUUCUAAGGAGAAGACUGCGGGUUCGAGUCGCGUACGGAACG [A15C C33U C61G], which yeast fitness is on record?
Answer: The yeast fitness was at most 0.5.

Question: Which yeast fitness does the source give for GUUCCGUUGGCGUACUGGUAACGCGUCUCCCUCCUAAGGAGAAGACUGCGGGUUAGAGUCCCGUCCGGAACG [A15C C55A A65C] here?
Answer: The yeast fitness was at most 0.5.

Question: With GUUCCGUUGGCGUACUGGUAACGCGUCUCCCUGCUAACGAGAAGACUGCGGGUUCGAGUCCAGUACGGAACG [A15C C33G G38C C62A] as the variant, how does the yeast fitness read?
Answer: Its yeast fitness is 0.551.

Question: With GUUCCGUUGGCGUACUGGUAACGCGUCUCCCUGCUAAGGAGAAGACUGCGGGUUCGAGUUCUGUACGGAACG [A15C C33G C60U C62U] as the variant, how does the yeast fitness read?
Answer: Its yeast fitness is at most 0.5.

Question: With GUUCCGUUGGCGUACUGGUAACGCGUCUCCGUCCUAAGGAGAAGACUGUGGGUUCGAGUCCCGCACAGAACG [A15C C31G C49U U64C G67A] as the variant, how does the yeast fitness read?
Answer: The yeast fitness was at most 0.5.

Question: For GUUCCGUUGGCGUACUGGUAACGCGUCUCCCUAUUCAGGAGAAGACUGCGGGUUCGAGUCCCGUACGGAACG [A15C C33A C34U A36C], which yeast fitness is on record?
Answer: The yeast fitness was 0.604.

Question: Which yeast fitness does the source give for GUUCCGUUGGCGUACUGGUAACGCGUCUCCCUCCUAAGGAGAAGACUGUGGGUUCGAGUCCCGUACGGGACG [A15C C49U A69G] here?
Answer: Its yeast fitness is at most 0.5.

Question: With GUUCCGUUGGCGUACUGGUAACGCGUCUCCCUCCUAAGGAGAAGAUUGUAGGUUCGAGUCCCGUACGGAACG [A15C C46U C49U G50A] as the variant, how does the yeast fitness read?
Answer: The yeast fitness was at most 0.5.

Question: With GUUCCGUUGGCGUACUGGUAACGCGUCUCCCUCCUAAGGAGAAGACUGAGGGUUCGAGUCCCGUACGCAACG [A15C C49A G68C] as the variant, how does the yeast fitness read?
Answer: The yeast fitness was at most 0.5.

Question: Which yeast fitness does the source give for GUUCCGUUGGCGUACUGGUAACGCGUCUCCCUCUUGAGGAGAAGACUGCGGGUUAGAGUCCCGUACGGAACG [A15C C34U A36G C55A] here?
Answer: The yeast fitness was at most 0.5.

Question: Which yeast fitness does the source give for GUUCCGUUGGCGUACUGGUAACGCGUCUCCUUCCUAAGGAGAAGUCUGCGCGUUCGAGUCCCGUACGGAACG [A15C C31U A45U G51C] here?
Answer: The yeast fitness was at most 0.5.

Question: With GUUCCGUUGGCGUACUGGUAACGCGUCUCCCUCCUAAGGAGAAGACUGCGGGUUCGAGUUCCGUACGGGACG [A15C C60U A69G] as the variant, how does the yeast fitness read?
Answer: The yeast fitness was at most 0.5.

Question: For GUUCCGUUGGCGUACUGGUAACGCGUCUCCCUCCUAAGGAGAAGACUGUGGGUCGGAGUCCCGUACGGAACG [A15C C49U U54C C55G], which yeast fitness is on record?
Answer: The yeast fitness was 0.64.

Question: Which yeast fitness does the source give for GUUCCGUUGGCGUACUGGUAACGCGUCUCCCUCCUAAGGAGAAGAUUGCGGGUUCGAGUUCCGUACGGAACG [A15C C46U C60U] here?
Answer: The yeast fitness was 0.58.

Question: Which yeast fitness does the source give for GUUCCGUUGGCGUACUGGUAACGCGUCUCCGUCCUAAGGAGAAGACUGCGGGUUAGAGUCCCGUACGGAACG [A15C C31G C55A] here?
Answer: The yeast fitness was 0.608.

Question: With GUUCCGUUGGCGUACUGGUAACGCGUCUCCCUUCUAAGGAGAAGACUGCGGGUUCGAGUCCCGUACGGAACG [A15C C33U] as the variant, how does the yeast fitness read?
Answer: The yeast fitness was 0.572.

Question: With GUUCCGUUGGCGUACUGGUAACGCGUCUCCCUGCUAAGGAGAAGACUGCGGGUUCGAGUCCCGUACGGAACG [A15C C33G] as the variant, how does the yeast fitness read?
Answer: Its yeast fitness is 0.505.

Question: With GUUCCGUUGGCGUACUGGUAACGCGUCUCCUUCCUAAGGAGAAGACUGCGGGUUGGAGUCCCGUACGGAACG [A15C C31U C55G] as the variant, how does the yeast fitness read?
Answer: The yeast fitness was at most 0.5.

Question: Which yeast fitness does the source give for GUUCCGUUGGCGUACUGGUAACGCGUCUCCCUCCUAAGGAGAAGACUGCGGGUUCGAGUACUGUACGGAACG [A15C C60A C62U] here?
Answer: The yeast fitness was at most 0.5.

Question: With GUUCCGUUGGCGUACUGGUAACGCGUCUCCUUCCUAAGGAGAAGACUGCGGGUUCGAGUCCCGUACGGAACG [A15C C31U] as the variant, how does the yeast fitness read?
Answer: Its yeast fitness is 0.742.

Question: Which yeast fitness does the source give for GUUCCGUUGGCGUACUGGUAACGCGUCUCCGAUGUAAGGAGAAGACUGCGGGUUCGAGUCCCGUACGGAACG [A15C C31G U32A C33U C34G] here?
Answer: The yeast fitness was at most 0.5.

Question: Which yeast fitness does the source give for GUUCCGUUGGCGUACUGGUAACGCGUCUCCCUCGUAAGGAGAAGACUGCGGGUUCGAGUCCCGUACGGAACG [A15C C34G] here?
Answer: The yeast fitness was 0.59.

Question: Which yeast fitness does the source give for GUUCCGUUGGCGUACUGGUAACGCGUCUCCCUCCUAAGGAGAAGACUGAGGGUUCGAGUCCCGUACGGAACG [A15C C49A] here?
Answer: Its yeast fitness is 0.637.

Question: For GUUCCGUUGGCGUACUGGUAACGCGUCUCCCUCCUAAGGAGAAGAUUGCGGGUUCGAGUCCCGUAAGGAACG [A15C C46U C66A], which yeast fitness is on record?
Answer: The yeast fitness was 0.55.

Question: Which yeast fitness does the source give for GUUCCGUUGGCGUACUGGUAACGCGUCUCCCUCAUAAGGAGAAGAUUGCGGGUUCGAGUCCCGUACGGAACG [A15C C34A C46U] here?
Answer: Its yeast fitness is 0.614.

Question: With GUUCCGUUGGCGUACUGGUAACGCGUCUCCCUCCUAAGGAGAAGAGUGCCGGUUCGAGUCACGUACGGAACG [A15C C46G G50C C61A] as the variant, how does the yeast fitness read?
Answer: Its yeast fitness is 0.636.

Question: For GUUCCGUUGGCGUACUGGUAACGCGUCUCCCUCUUAAGGAGAAGACUGCGGGUUAGAGUCCCGUACGGAACG [A15C C34U C55A], which yeast fitness is on record?
Answer: Its yeast fitness is at most 0.5.
